Experimental data reported in ChEMBL document CHEMBL5335790, “Design, synthesis and biological evaluation of novel 2,4-thiazolidinedione derivatives able to target the human BAG3 protein” (Eur J Med Chem, 2023).
pKd: −log10 of the molar value. Calls of active or inactive are those of the source. No cut-off for these calls is given here.

Experiments:
[1] = target: BAG family molecular chaperone regulator 3 (Homo sapiens, UniProt O95817); assay: Binding affinity to CM4 sensorchip immobilized glycosylated C-terminal His tagged human BAG3 transfected in HEK293T cells assessed as dissociation constant by SPR analysis
Summary of the method: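 SPR single-cycle kinetics on CM4-immobilized HEK-293T-expressed BAG3-His. Increasing compound concentrations in PBS with 5% DMSO and 0.05% P20 were injected at 30 µL/min without regeneration between injections, with blank subtraction. Kd from steady-state analysis, reported as mean ± SEM and compared by Student t-test.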

[2] = tested on: HD-MB03; assay: Antiproliferative activity against human HD-MB03 cells assessed as cell growth inhibition incubated for 72 hrs by resazurin dye based analysis; format: functional
Summary of the method: (§1)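 Cells seeded at 2000/well, treated 24 h later with compounds in a 6-point 2-fold dose series, duplicate wells, two independent experiments. After 72 h, resazurin was added at 44 µM final for 3 h at 37 °C and fluorescence was read at 590 nm. Viability was normalized to 1 µM bortezomib (positive) and 0.5% DMSO (negative) controls. GI50 is the mean ± SEM of dose-response curves.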

[3] = tested on: A549; assay: Antiproliferative activity against human A549 cells assessed as cell growth inhibition incubated for 72 hrs by resazurin dye based analysis; format: functional; summary of the method: as §1
[4] = tested on: HD-MB03; assay: Induction of cell cycle arrest in human HD-MB03 cells assessed as accumulation of cells at G1 phase at 10 uM incubated for 48 hrs by RNase/PI staining based cytofluorimetric analysis (reference value: 54.7%); format: functional
[5] = tested on: HD-MB03; assay: Induction of cell cycle arrest in human HD-MB03 cells assessed as accumulation of cells at G2/M phase at 10 uM incubated for 72 hrs by RNase/PI staining based cytofluorimetric analysis (reference value: 4.4%); format: functional
[6] = tested on: HD-MB03; assay: Induction of apoptosis in human HD-MB03 cells at 20 uM by Annexin V-FITC/PI staining based cytofluorimetric analysis; format: functional, cell-based; conditions: time 48-72 hrs, TDE = time-dependent effect
Summary of the method: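 HD-MB03 cells treated with 20 µM, then stained with annexin V-FITC and PI and analysed by flow cytometry. Mean ± SEM of three independent experiments; 2-way ANOVA with Tukey correction.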

[7] = tested on: HD-MB03; assay: Induction of autophagy in human HD-MB03 cells assessed as increase in LC3 green fluorescence at 20 uM incubated for 24 hrs by immunofluorescence analysis; format: functional, cell-based
Summary of the method: (§2)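 HD-MB03 cells transfected with a fluorescent LC3 plasmid, then treated 24 h later with 20 µM, alone or with chloroquine, for 24 h. Live cells stained 30 min with 50 nM LysoTracker Red and 10 µM Hoechst, then imaged by confocal microscopy. Fluorescence per field was expressed relative to DMSO control set to 1. Mean ± SD of three experiments; 2-way ANOVA.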

[8] = tested on: HD-MB03; assay: Induction of autophagy in human HD-MB03 cells assessed as increase in LC3 green fluorescence at 20 uM incubated for 24 hrs in presence of chloroquine by immunofluorescence analysis; format: functional, cell-based; summary of the method: as §2
[9] = tested on: HD-MB03; assay: Induction of autophagy in human HD-MB03 cells assessed as autophagic vacuole formation in presence of chloroquine at 20 uM incubated for 24 hrs by bright field imaging analysis; format: functional, cell-based
[10] = tested on: HD-MB03; assay: Induction of apoptosis in human HD-MB03 cells assessed as cell shrinkage at 20 uM incubated for 24 hrs in presence of chloroquine by bright field imaging analysis; format: functional, cell-based
[11] = tested on: HD-MB03; assay: Sensitization of chemotherapy induced cytotoxicity against human HD-MB03 cells assessed as inhibition of cell growth at 1.25 uM incubated for 72 hrs in presence of 0.12 unit of vincristine, etoposide, cisplatin, cyclophosphamide by resazurin dye based analysis (reference value: 51.43 +/- 1.17%); format: functional
[12] = tested on: HD-MB03; assay: Sensitization of chemotherapy induced cytotoxicity against human HD-MB03 cells assessed as inhibition of cell growth at 1.25 uM incubated for 72 hrs in presence of 1 unit of vincristine, etoposide, cisplatin, cyclophosphamide by resazurin dye based analysis (reference value: 91.53 +/- 1.15%); format: functional
[13] = tested on: HD-MB03; assay: Sensitization of chemotherapy induced cytotoxicity against human HD-MB03 cells assessed as inhibition of cell growth at 2.5 uM incubated for 72 hrs in presence of 0.12 unit of vincristine, etoposide, cisplatin, cyclophosphamide by resazurin dye based analysis (reference value: 51.43 +/- 1.17%); format: functional
[14] = tested on: HD-MB03; assay: Sensitization of chemotherapy induced cytotoxicity against human HD-MB03 cells assessed as inhibition of cell growth at 2.5 uM incubated for 72 hrs in presence of 0.25 unit of vincristine, etoposide, cisplatin, cyclophosphamide by resazurin dye based analysis (reference value: 73.44 +/- 0.92%); format: functional
[15] = tested on: HD-MB03; assay: Sensitization of chemotherapy induced cytotoxicity against human HD-MB03 cells assessed as inhibition of cell growth at 2.5 uM incubated for 72 hrs in presence of 1 unit of vincristine, etoposide, cisplatin, cyclophosphamide by resazurin dye based analysis (reference value: 91.53 +/- 1.15%); format: functional
[16] = tested on: HD-MB03; assay: Sensitization of chemotherapy induced cytotoxicity against human HD-MB03 cells assessed as inhibition of cell growth at 5 uM incubated for 72 hrs in presence of 0.12 unit of vincristine, etoposide, cisplatin, cyclophosphamide by resazurin dye based analysis (reference value: 51.43 +/- 1.17%); format: functional
[17] = tested on: HD-MB03; assay: Sensitization of chemotherapy induced cytotoxicity against human HD-MB03 cells assessed as inhibition of cell growth at 10 uM incubated for 72 hrs in presence of 0.12 unit of vincristine, etoposide, cisplatin, cyclophosphamide by resazurin dye based analysis (reference value: 51.43 +/- 1.17%); format: functional
[18] = tested on: HD-MB03; assay: Sensitization of chemotherapy induced cytotoxicity against human HD-MB03 cells assessed as inhibition of cell growth at 10 uM incubated for 72 hrs in presence of 0.25 unit of vincristine, etoposide, cisplatin, cyclophosphamide by resazurin dye based analysis (reference value: 73.44 +/- 0.92%); format: functional
[19] = tested on: HD-MB03; assay: Sensitization of chemotherapy induced cytotoxicity against human HD-MB03 cells assessed as inhibition of cell growth at 10 uM incubated for 72 hrs in presence of 1 unit of vincristine, etoposide, cisplatin, cyclophosphamide by resazurin dye based analysis (reference value: 91.53 +/- 1.15%); format: functional
[20] = tested on: HD-MB03; assay: Sensitization of chemotherapy induced cytotoxicity against human HD-MB03 cells assessed as inhibition of cell growth at 20 uM incubated for 72 hrs in presence of 0.25 unit of vincristine, etoposide, cisplatin, cyclophosphamide by resazurin dye based analysis (reference value: 73.44 +/- 0.92%); format: functional
[21] = tested on: HD-MB03; assay: Sensitization of chemotherapy induced cytotoxicity against human HD-MB03 cells assessed as inhibition of cell growth at 20 uM incubated for 72 hrs in presence of 0.5 unit of vincristine, etoposide, cisplatin, cyclophosphamide by resazurin dye based analysis (reference value: 83.74+/- 0.54%); format: functional
[22] = tested on: HD-MB03; assay: Cytotoxicity against human HD-MB03 cells assessed as inhibition of cell growth at 1.25 uM incubated for 72 hrs by resazurin dye based analysis relative to control; format: functional
Summary of the method: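 Resazurin viability in HD-MB03 cells, 2000/well, single-agent arm of the 6x6 matrix. Inhibitor was added 24 h after seeding, in a 6-point 2-fold series, duplicates, two independent experiments. After 72 h exposure, resazurin was added at 44 µM final for 3 h at 37 °C and fluorescence read at 590 nm. Viability normalized to 1 µM bortezomib and 0.5% DMSO controls.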

Chain of BAG family molecular chaperone regulator 3 (O95817 whole entry): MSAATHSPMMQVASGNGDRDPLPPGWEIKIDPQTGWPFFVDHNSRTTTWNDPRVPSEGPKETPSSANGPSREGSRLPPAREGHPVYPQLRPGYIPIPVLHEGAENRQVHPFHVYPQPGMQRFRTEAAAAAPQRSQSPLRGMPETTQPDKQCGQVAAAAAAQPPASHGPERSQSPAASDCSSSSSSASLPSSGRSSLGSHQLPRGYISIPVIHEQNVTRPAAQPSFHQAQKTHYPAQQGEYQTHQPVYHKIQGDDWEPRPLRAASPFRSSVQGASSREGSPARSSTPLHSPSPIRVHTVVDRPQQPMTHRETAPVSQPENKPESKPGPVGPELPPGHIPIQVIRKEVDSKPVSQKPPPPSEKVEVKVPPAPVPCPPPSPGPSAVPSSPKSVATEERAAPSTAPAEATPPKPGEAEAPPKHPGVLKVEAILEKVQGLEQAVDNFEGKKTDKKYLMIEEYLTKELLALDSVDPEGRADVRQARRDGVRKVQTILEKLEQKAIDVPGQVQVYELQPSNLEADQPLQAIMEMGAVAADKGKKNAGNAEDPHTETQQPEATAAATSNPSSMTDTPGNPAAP

For `CC(C(=O)N1CCOCC1)N1C(=O)S/C(=C\c2cccc(O)c2O)C1=O` (racemic), the pKd [1] was 4.35, the GI50 [2] was 11.2 µM and the GI50 [3] was 28 µM. For the same compound, the Activity [4] was 52.45%, the Activity [5] was 1.2% and the Activity [6] was “Tde”. For the same compound, the Activity [7] was “Active”, the Activity [8] was “inactive” and the Activity [9] was “inactive”. The Activity [10] was “Active”, the inhibition at 1.25 µM [11] was 47.7% and the inhibition at 1.25 µM [12] was 93.1%. It also gave an inhibition at 2.5 µM [13] of 53.4%, an inhibition at 2.5 µM [14] of 69.9% and an inhibition at 2.5 µM [15] of 92%. It also gave an inhibition at 5 µM [16] of 62.3%, an inhibition at 10 µM [17] of 75.8% and an inhibition at 10 µM [18] of 82.2%. The inhibition at 10 µM [19] was 92%, the inhibition at 20 µM [20] was 80.8% and the inhibition at 20 µM [21] was 87.7%. For the same compound, the inhibition at 1.25 µM [22] was -11.8%.
